Measurements: the M2OR odorant receptor database
Residue numbers refer to the chain shown, from its start.

Experiments:
Details in all cases: stereoisomer not certain
OR6K3 = test system: T1, OR6K3
T1 sequence (whole entry): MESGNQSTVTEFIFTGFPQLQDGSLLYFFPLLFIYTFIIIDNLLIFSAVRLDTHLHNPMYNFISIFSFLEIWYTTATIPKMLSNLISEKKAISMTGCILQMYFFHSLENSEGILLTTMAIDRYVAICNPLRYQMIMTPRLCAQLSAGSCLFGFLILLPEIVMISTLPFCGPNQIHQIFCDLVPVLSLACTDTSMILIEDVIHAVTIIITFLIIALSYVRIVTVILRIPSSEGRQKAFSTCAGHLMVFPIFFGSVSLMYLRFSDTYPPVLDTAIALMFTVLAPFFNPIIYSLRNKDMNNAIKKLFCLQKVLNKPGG
How it was run: (§1)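 Transient luciferase assays in mammalian cell lines were common, though methods varied by source. The values come from published papers and their supplementary material, with extra details from the original authors when needed. Responsive refers to a measured signal the original authors judged statistically different from baseline, and non-responsive (inactive) to the remainder.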

OR6K6 (Homo sapiens) = molecular target: T2, OR6K6 (Homo sapiens) (UniProt Q8NGW6)
T2 sequence (whole entry): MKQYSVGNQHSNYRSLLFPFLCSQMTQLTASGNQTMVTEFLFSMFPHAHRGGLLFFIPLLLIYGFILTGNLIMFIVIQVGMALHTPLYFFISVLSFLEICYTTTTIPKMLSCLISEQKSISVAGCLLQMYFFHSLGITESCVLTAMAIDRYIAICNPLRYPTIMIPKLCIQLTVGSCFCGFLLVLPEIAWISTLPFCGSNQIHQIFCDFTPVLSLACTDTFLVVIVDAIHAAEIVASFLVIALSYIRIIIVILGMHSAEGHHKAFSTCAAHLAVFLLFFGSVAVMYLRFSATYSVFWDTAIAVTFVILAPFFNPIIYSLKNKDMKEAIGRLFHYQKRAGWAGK
How it was run: as §1

OR6M1 (Homo sapiens) = molecular target: T3, OR6M1 (Homo sapiens) (UniProt Q8NGM8)
T3 sequence (whole entry): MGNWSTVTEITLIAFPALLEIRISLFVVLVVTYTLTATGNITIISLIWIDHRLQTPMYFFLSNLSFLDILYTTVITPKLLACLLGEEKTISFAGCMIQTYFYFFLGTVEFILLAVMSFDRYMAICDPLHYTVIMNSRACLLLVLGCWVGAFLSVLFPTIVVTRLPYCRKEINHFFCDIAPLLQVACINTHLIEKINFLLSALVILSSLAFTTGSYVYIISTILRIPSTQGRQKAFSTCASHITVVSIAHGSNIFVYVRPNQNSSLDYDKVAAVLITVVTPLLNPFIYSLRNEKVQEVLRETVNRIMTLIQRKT
How it was run: as §1

OR6M1 R224C = test system: T4, OR6M1 R224C
T4 sequence (whole entry): T3 sequence (whole entry) with R224C
How it was run: as §1

OR6M1 T276K = test system: T5, OR6M1 T276K
T5 sequence (whole entry): T3 sequence (whole entry) with T276K
How it was run: as §1

OR6N1 (Homo sapiens) = molecular target: T6, OR6N1 (Homo sapiens) (UniProt Q8NGY5)
T6 sequence (whole entry): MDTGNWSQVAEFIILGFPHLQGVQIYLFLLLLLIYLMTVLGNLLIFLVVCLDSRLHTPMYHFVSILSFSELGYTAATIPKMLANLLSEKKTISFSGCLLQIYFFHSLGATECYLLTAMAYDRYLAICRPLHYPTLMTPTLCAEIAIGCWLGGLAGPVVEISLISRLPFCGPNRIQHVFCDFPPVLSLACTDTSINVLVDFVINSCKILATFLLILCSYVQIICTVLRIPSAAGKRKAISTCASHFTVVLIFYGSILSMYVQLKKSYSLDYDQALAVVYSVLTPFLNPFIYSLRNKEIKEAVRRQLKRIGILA
How it was run: as §1

OR6N2 (Homo sapiens) = molecular target: T7, OR6N2 (Homo sapiens) (UniProt Q8NGY6)
T7 sequence (whole entry): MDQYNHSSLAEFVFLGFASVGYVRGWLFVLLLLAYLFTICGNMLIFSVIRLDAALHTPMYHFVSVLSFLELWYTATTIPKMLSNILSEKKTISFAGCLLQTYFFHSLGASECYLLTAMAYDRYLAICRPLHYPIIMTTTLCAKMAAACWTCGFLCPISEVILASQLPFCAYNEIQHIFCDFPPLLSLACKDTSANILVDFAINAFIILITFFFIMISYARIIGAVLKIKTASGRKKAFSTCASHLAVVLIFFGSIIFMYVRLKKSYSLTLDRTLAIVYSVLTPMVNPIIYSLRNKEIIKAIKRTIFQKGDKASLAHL
How it was run: as §1

OR6P1 (Homo sapiens) = molecular target: T8, OR6P1 (Homo sapiens) (UniProt Q8NGX9)
T8 sequence (whole entry): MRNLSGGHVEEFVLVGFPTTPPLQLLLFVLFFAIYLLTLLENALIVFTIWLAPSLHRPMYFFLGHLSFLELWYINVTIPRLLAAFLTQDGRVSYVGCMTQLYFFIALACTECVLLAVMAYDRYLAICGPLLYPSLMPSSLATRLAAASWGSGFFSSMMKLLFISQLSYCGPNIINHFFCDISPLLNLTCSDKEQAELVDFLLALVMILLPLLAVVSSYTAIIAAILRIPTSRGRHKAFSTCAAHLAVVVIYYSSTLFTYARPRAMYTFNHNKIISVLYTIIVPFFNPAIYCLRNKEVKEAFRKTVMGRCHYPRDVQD
How it was run: as §1

OR6Q1 (Homo sapiens) = molecular target: T9, OR6Q1 (Homo sapiens) (UniProt Q8NGQ2)
T9 sequence (whole entry): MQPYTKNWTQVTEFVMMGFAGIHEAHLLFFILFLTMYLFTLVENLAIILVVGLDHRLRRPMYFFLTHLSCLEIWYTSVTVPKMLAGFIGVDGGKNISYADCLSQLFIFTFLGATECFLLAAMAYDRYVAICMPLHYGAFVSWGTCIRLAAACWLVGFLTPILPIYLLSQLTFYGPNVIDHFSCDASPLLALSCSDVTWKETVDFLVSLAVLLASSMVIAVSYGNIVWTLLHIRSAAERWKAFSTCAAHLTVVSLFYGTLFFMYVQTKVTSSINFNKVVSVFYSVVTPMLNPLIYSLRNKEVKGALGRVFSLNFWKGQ
How it was run: as §1

OR6S1 (Homo sapiens) = molecular target: T10, OR6S1 (Homo sapiens) (UniProt Q8NH40)
T10 sequence (whole entry): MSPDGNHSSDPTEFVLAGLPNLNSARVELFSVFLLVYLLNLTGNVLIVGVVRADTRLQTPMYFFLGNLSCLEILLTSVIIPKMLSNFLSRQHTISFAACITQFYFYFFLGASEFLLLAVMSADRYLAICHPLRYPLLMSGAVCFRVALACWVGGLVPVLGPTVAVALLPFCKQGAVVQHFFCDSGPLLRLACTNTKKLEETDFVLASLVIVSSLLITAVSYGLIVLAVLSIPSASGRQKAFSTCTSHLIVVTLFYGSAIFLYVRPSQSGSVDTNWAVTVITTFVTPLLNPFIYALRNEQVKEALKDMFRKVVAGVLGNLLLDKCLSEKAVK
How it was run: as §1

OR6S1 T42I V156I = test system: T11, OR6S1 T42I V156I
T11 sequence (whole entry): T10 sequence (whole entry) with T42I, V156I
How it was run: as §1

OR6T1 (Homo sapiens) = molecular target: T12, OR6T1 (Homo sapiens) (UniProt Q8NGN1)
T12 sequence (whole entry): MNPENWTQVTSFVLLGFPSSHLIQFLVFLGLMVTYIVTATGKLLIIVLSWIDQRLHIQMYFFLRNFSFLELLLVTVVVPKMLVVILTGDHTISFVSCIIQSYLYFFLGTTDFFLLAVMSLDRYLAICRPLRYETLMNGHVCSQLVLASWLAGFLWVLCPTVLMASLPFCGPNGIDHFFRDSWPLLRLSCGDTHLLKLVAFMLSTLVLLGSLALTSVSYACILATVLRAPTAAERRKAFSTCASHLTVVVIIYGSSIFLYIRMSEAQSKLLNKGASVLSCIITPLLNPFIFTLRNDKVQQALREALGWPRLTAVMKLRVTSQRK
How it was run: as §1

OR6T1 N2D = test system: T13, OR6T1 N2D
T13 sequence (whole entry): T12 sequence (whole entry) with N2D
How it was run: as §1

OR6V1 (Homo sapiens) = molecular target: T14, OR6V1 (Homo sapiens) (UniProt Q8N148)
T14 sequence (whole entry): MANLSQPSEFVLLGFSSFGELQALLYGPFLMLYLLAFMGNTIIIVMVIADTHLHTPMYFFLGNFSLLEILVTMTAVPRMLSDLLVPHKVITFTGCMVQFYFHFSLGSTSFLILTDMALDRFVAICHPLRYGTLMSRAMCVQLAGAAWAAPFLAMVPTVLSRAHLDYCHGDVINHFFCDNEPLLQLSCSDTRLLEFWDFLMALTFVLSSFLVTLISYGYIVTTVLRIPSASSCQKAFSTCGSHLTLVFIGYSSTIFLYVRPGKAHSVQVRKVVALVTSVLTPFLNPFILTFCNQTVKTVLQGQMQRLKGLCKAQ
How it was run: as §1

OR6X1 (Homo sapiens) = molecular target: T15, OR6X1 (Homo sapiens) (UniProt Q8NH79)
T15 sequence (whole entry): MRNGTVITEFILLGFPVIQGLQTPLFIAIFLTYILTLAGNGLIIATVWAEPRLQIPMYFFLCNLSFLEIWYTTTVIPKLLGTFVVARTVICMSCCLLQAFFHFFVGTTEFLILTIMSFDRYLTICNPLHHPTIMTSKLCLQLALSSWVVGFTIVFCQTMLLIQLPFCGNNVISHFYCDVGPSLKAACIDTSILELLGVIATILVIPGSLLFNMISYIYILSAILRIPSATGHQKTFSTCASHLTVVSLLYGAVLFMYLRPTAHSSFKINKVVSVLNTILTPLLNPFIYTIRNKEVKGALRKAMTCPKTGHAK
How it was run: as §1

OR6Y1 (Homo sapiens) = molecular target: T16, OR6Y1 (Homo sapiens) (UniProt Q8NGX8)
T16 sequence (whole entry): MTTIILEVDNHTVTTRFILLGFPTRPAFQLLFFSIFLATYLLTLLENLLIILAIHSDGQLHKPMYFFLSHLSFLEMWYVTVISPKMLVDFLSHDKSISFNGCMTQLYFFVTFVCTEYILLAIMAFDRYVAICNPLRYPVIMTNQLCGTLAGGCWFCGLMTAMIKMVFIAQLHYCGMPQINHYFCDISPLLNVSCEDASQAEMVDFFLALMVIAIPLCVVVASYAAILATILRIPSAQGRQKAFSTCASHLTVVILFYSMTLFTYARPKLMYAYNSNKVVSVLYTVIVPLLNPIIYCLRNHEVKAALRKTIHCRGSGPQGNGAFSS
How it was run: as §1

OR7A10 (Homo sapiens) = molecular target: T17, OR7A10 (Homo sapiens) (UniProt O76100)
T17 sequence (whole entry): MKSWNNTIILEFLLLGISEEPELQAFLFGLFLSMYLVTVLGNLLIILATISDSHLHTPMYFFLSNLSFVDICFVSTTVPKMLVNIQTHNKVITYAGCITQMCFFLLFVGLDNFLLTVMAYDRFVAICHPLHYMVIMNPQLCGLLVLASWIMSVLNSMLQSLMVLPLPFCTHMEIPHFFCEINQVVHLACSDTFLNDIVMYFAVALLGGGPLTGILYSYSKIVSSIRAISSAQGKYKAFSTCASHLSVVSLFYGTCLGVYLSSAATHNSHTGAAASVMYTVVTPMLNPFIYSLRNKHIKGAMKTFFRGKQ
How it was run: as §1

OR7A17 (Homo sapiens) = molecular target: T18, OR7A17 (Homo sapiens) (UniProt O14581)
T18 sequence (whole entry): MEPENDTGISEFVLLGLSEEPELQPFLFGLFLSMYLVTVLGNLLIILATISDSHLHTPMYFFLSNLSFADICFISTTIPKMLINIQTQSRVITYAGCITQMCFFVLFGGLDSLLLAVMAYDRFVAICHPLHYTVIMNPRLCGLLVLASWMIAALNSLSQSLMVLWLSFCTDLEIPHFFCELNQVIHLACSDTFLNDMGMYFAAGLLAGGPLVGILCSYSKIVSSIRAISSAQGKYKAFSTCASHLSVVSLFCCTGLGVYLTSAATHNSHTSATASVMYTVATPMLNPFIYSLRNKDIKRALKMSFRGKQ
How it was run: as §1

OR7A5 (Homo sapiens) = molecular target: T19, OR7A5 (Homo sapiens) (UniProt Q15622)
T19 sequence (whole entry): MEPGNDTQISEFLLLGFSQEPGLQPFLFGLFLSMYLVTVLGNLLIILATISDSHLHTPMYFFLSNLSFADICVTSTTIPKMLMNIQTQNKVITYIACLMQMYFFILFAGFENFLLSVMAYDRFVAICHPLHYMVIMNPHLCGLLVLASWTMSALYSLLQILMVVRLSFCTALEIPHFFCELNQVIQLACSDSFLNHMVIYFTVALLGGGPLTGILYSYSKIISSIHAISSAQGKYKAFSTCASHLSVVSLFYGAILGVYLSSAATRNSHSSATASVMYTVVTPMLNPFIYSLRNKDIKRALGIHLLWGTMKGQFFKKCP
How it was run: as §1

Measured: odorant receptor agonist call;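 note: active if original authors judged signal statistically different from baseline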

CC1=C(O)C(=O)OC1C (configuration not stated)
inactive: OR6K3 | OR6K6 (Homo sapiens) | OR6M1 (Homo sapiens) | OR6M1 R224C | OR6M1 T276K | OR6N1 (Homo sapiens) | OR6N2 (Homo sapiens) | OR6P1 (Homo sapiens) | OR6Q1 (Homo sapiens) | OR6S1 (Homo sapiens) | OR6S1 T42I V156I | OR6T1 (Homo sapiens) | OR6T1 N2D | OR6V1 (Homo sapiens) | OR6X1 (Homo sapiens) | OR6Y1 (Homo sapiens) | OR7A10 (Homo sapiens) | OR7A17 (Homo sapiens) | OR7A5 (Homo sapiens)

CCC1OC(=O)C(O)=C1C (configuration not stated)
inactive: OR6K3 | OR6K6 (Homo sapiens) | OR6M1 (Homo sapiens) | OR6M1 R224C | OR6M1 T276K | OR6N1 (Homo sapiens) | OR6N2 (Homo sapiens) | OR6P1 (Homo sapiens) | OR6Q1 (Homo sapiens) | OR6S1 (Homo sapiens) | OR6S1 T42I V156I | OR6T1 (Homo sapiens) | OR6T1 N2D | OR6V1 (Homo sapiens) | OR6X1 (Homo sapiens) | OR6Y1 (Homo sapiens) | OR7A10 (Homo sapiens) | OR7A17 (Homo sapiens) | OR7A5 (Homo sapiens)

Cc1cnc(C)c(C)n1
inactive: OR6K3 | OR6K6 (Homo sapiens) | OR6M1 (Homo sapiens) | OR6M1 R224C | OR6M1 T276K | OR6N1 (Homo sapiens) | OR6N2 (Homo sapiens) | OR6P1 (Homo sapiens) | OR6Q1 (Homo sapiens) | OR6S1 (Homo sapiens) | OR6S1 T42I V156I | OR6T1 (Homo sapiens) | OR6T1 N2D | OR6V1 (Homo sapiens) | OR6X1 (Homo sapiens) | OR6Y1 (Homo sapiens) | OR7A10 (Homo sapiens) | OR7A17 (Homo sapiens) | OR7A5 (Homo sapiens)
